Assay outcomes: PubChem BioAssay, Broad Institute
Only some compounds are listed: those with a hit (about 3.2% of all), similar ones and a draw of the others.
Cneo AK release = Cryptococcus neoformans cell lysis inducers, primary screen, AK release luminescence, single concentration; AID 651654, 2012; C. neoformans lysis, adenylate kinase release luminescence, 4 h; normalised: neutral wells 0, clomiphene wells 100; 0.2% of 360,000 active; lysis activity, % at 15 µM;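 active = mean lysis activity across replicates of at least 80%, whatever share of replicates individually reach that level; inactive = mean lysis activity below 80%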
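Test system: log-phase Cryptococcus neoformans yeast cells. Input: 5 × 10^6 yeast cells/mL. Medium: fresh YPD growth medium. Doses: single dose. Incubation: static 4 h at 37 °C with compound, 1 h detection. Measured by: luminescent adenylate kinase detection reagent. Read-out: signal increase indicating cell lysis. Benchmarks: Clomiphene.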
S100A4 inh HTS = inhibitors of S100A4-myosin IIA peptide binding, primary screen, biochemical, fluorescence polarization, TAMRA-MyoIIA peptide. Protein S100-A4 (Homo sapiens), P26447. inhibition, % at 10.7 µM. 0.14% of 360,000 active. AID 652163, 2013;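 active = mean inhibition of at least 70% across replicates, with every replicate also reaching that level; inconclusive = mean inhibition reaches 70% but some replicates fall short; inactive = mean inhibition below 70%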
Target sequence (P26447 whole entry, looked up): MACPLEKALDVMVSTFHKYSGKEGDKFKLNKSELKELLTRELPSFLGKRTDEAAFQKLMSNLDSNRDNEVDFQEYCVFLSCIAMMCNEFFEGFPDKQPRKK
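Material: S100A4 monomer (human). Medium: Calcium-containing HEPES buffer, pH 7.2. Probe or stimulus: labelled myosin peptide probe, 5 nM. Compound dosing: one concentration per compound. Timing: polarization read 5 min after assay mix addition, stable 5–60 min. Benchmarks: DMSO as neutral control, TFP as positive control.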
PfHsp90 set2 = growth inhibition of PfHsp90-expressing yeast, primary screen, antimalarial PfHsp90 inhibitor project, S. cerevisiae, BacTiter-Glo luminescence, single point, set 2 | inhibition, % at 9.4 µM | BacTiter-Glo ATP, 48 h; yeast lacking PDR1 and PDR3 efflux regulators | 0.32% of 310,000 active | AID 504621, 2011;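 active = every replicate shows inhibition above about 80%, whatever the replicate mean, limit read from the data; inconclusive = mean inhibition reaches the set limit but some replicate falls short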
MLL AF4-AF9 inh = inhibitors of AF4 peptide binding to AF9, primary screen, biochemical, AlphaScreen, biotin-AF4 peptide, FLAG-AF9, single point. Protein AF-9 (Homo sapiens), P42568. inhibition, % at 10 µM. 0.47% of 350,000 active;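 active = every replicate reaching a set inhibition limit, whatever the replicate mean, cut at about 25% in these data; inconclusive = mean inhibition reaches that limit but some replicates miss it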
Target sequence (P42568 whole entry, looked up): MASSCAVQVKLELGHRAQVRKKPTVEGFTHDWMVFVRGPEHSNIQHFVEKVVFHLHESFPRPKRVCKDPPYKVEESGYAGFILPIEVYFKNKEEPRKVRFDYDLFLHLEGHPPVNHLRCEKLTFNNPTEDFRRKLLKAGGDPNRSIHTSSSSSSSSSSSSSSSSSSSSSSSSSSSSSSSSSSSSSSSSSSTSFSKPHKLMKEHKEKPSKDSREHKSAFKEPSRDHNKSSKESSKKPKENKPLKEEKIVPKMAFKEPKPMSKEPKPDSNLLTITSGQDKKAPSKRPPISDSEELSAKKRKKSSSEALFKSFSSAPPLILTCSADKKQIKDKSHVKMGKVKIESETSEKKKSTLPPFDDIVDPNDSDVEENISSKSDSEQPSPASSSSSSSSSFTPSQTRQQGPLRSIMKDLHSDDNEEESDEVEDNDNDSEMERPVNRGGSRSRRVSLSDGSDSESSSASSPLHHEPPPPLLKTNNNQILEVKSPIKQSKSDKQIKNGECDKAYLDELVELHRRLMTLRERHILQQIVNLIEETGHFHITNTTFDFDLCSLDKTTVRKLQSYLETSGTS
Ecoli rRNA inh = reduced GFP signal of wild-type E. coli, primary screen, bacterial rRNA inhibitor project, GFP/RFP fluorescence, OD600, single point | E. coli WT GFP vs humanized-ribosome RFP mutants, 24 h; hits give low values; DMSO median 0, no signal -100 | GFP signal change (wild-type ribosome), % (no concentration beside the values) | 1.6% of 350,000 active | AID 720706, 2013;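 active = significant combined selectivity score with lowered wild-type GFP, culture density cut under 30%, mutant RFP and density less affected; inactive = any of these conditions unmet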
DENV2 CPE rescue = inhibitors of DENV2 cytopathic effect, primary screen, cell-based, plate reader, single concentration | DENV2-infected cells, cytopathic effect rescue | CPE inhibition, % at 9.99 µM | 1.7% of 350,000 active | AID 651640, 2012; in the data active = CPE inhibition above about 20%, passing the limit was not always enough; inconclusive = no clear call, values can overlap the other calls; tested in BHK-21 cells
Numbers stand for hits; ! = a repeat was not active.

For Cc1noc(C)c1S(=O)(=O)Nc1ccc2c(c1)CC(=O)N([C@@H](C)CO)C[C@H](C)[C@@H](CN(C)Cc1ccc(C(=O)O)cc1)O2 the results were Cneo AK release inactive, S100A4 inh HTS inactive, MLL AF4-AF9 inh inactive, Ecoli rRNA inh inactive and DENV2 CPE rescue inactive.
Screening CC1=NN(c2ccccc2)C(=O)/C1=C\C=C1\N(C)c2ccccc2C1(C)C returned PfHsp90 set2 inactive.
C[C@H]1CCCCO[C@H](CN(C)C(=O)Nc2ccc(C(F)(F)F)cc2)[C@@H](C)CN([C@@H](C)CO)C(=O)c2cc(NC(=O)c3ccncc3)ccc2O1 was read as Cneo AK release inactive, S100A4 inh HTS inactive, MLL AF4-AF9 inh inactive, Ecoli rRNA inh inactive and DENV2 CPE rescue inactive.
Screening CCOc1ccccc1N(CC(=O)Nc1ccccc1F)S(=O)(=O)c1ccccc1 returned Cneo AK release inactive, S100A4 inh HTS inactive, PfHsp90 set2 inactive, MLL AF4-AF9 inh inactive, Ecoli rRNA inh -19 and DENV2 CPE rescue inactive.
For COc1ccc(CN(C)C[C@@H]2Oc3ccc(NC(=O)NC(C)C)cc3CC(=O)N([C@@H](C)CO)C[C@H]2C)cc1 the results were Cneo AK release inactive, S100A4 inh HTS inactive, MLL AF4-AF9 inh inactive, Ecoli rRNA inh inactive and DENV2 CPE rescue inactive.
CCc1ccc(/C=N/NC(=O)Cc2ccc(OC)c(OC)c2)s1 was read as Cneo AK release inactive, S100A4 inh HTS inactive, PfHsp90 set2 inactive, MLL AF4-AF9 inh inactive, Ecoli rRNA inh -24 and DENV2 CPE rescue inactive.
COc1ccc(NC(=O)Nc2ccc3c(c2)C(=O)N([C@@H](C)CO)C[C@H](C)[C@H](CN(C)C(=O)Nc2c(C)noc2C)O3)cc1 was read as Cneo AK release inactive, S100A4 inh HTS inactive, MLL AF4-AF9 inh inactive, Ecoli rRNA inh inactive and DENV2 CPE rescue inactive.
Screening COc1ccc2cc(C(=O)C3CCCN(C(=O)c4cccnc4)C3)ccc2c1 (stereo not drawn) returned Cneo AK release inactive, S100A4 inh HTS inactive, PfHsp90 set2 inactive, MLL AF4-AF9 inh inactive, Ecoli rRNA inh inactive and DENV2 CPE rescue inactive.
`CCCC1CC(C(=O)NC(C(C)Cl)C2OC(SC)C(O)C(O)C2O)N(C)C1` (stereo not drawn) gave Cneo AK release inactive, S100A4 inh HTS inactive, PfHsp90 set2 inactive, MLL AF4-AF9 inh inactive, Ecoli rRNA inh -32.4 and DENV2 CPE rescue inconclusive.
For O=C(c1ccc2c(c1)OCO2)N1CC(=O)N2[C@H](CO)[C@H](c3ccc(C#Cc4ccccc4)cc3)[C@@H]2C1 the results were S100A4 inh HTS inactive, MLL AF4-AF9 inh inactive, Ecoli rRNA inh inactive and DENV2 CPE rescue inactive.
`CCCC(=O)Nc1ccc2c(c1)OC[C@@H](C)N(Cc1cncnc1)C[C@H](C)[C@H](OC)CN(C)C2=O` gave Cneo AK release inactive, S100A4 inh HTS inactive, MLL AF4-AF9 inh inactive, Ecoli rRNA inh inactive and DENV2 CPE rescue inactive.
For C[C@@H]1CCCCO[C@@H](CN(C)S(=O)(=O)c2cn(C)cn2)[C@@H](C)CN([C@H](C)CO)C(=O)c2cc(NS(=O)(=O)c3ccccc3)ccc2O1 the results were Cneo AK release inactive, S100A4 inh HTS inactive, MLL AF4-AF9 inh inactive, Ecoli rRNA inh inactive and DENV2 CPE rescue inactive.
For O=C(C[C@H]1CC[C@@H]2[C@H](COC[C@H](O)CN2S(=O)(=O)c2ccc(F)cc2)O1)NCC1CCCCC1 the results were Cneo AK release inactive, S100A4 inh HTS inactive, MLL AF4-AF9 inh 28, Ecoli rRNA inh inactive and DENV2 CPE rescue inactive.
For OC[C@@H]1[C@@H](c2ccccc2)C2(CN(Cc3cccnc3)C2)N1Cc1cccnc1 the results were S100A4 inh HTS inactive, MLL AF4-AF9 inh inconclusive, Ecoli rRNA inh inactive and DENV2 CPE rescue inactive.
`Cc1c(Cl)cccc1NC(=S)C(=C([O-])c1ccc(Cl)s1)[n+]1ccccc1` gave S100A4 inh HTS inactive, PfHsp90 set2 inactive, MLL AF4-AF9 inh inactive, Ecoli rRNA inh -11.2 and DENV2 CPE rescue inconclusive.
`CC(C)NC(=O)N(C)C[C@H]1Oc2c(NC(=O)NC3CCCCC3)cccc2C(=O)N([C@H](C)CO)C[C@H]1C` gave Cneo AK release inactive, S100A4 inh HTS inactive, MLL AF4-AF9 inh inactive, Ecoli rRNA inh inactive and DENV2 CPE rescue inactive.
For O=C(O)c1ccc(N/N=C/C=C/c2ccc([N+](=O)[O-])o2)cc1 the results were Cneo AK release inactive, S100A4 inh HTS inactive, PfHsp90 set2 inactive, MLL AF4-AF9 inh inactive, Ecoli rRNA inh -31.8 and DENV2 CPE rescue inactive.
Screening CCN1C(=O)C(CC(=O)Nc2ccc(OC)cc2)N(Cc2ccco2)C1=S (stereo not drawn) returned Cneo AK release inactive and PfHsp90 set2 inactive.
CN1CCN(C(=O)C2=C[C@H](c3ccc(C(F)(F)F)cc3)C[C@H](OCc3ccc(CO)cc3)O2)CC1 was read as Cneo AK release inactive, S100A4 inh HTS inactive, PfHsp90 set2 inactive, MLL AF4-AF9 inh inactive, Ecoli rRNA inh inactive and DENV2 CPE rescue 47!.
Screening COCCNC(=O)C1(C)CCCN(C(=O)c2ccccc2)C1 (stereo not drawn) returned Cneo AK release inactive, S100A4 inh HTS inactive, MLL AF4-AF9 inh inactive, Ecoli rRNA inh inactive and DENV2 CPE rescue 33.
O=C(c1cccnc1)N1C[C@H]2[C@@H](c3ccccc31)[C@@H](CO)N2Cc1ccc2c(c1)OCO2 was read as Cneo AK release inactive, S100A4 inh HTS inactive, MLL AF4-AF9 inh inactive, Ecoli rRNA inh inactive and DENV2 CPE rescue 25.6.
Screening COc1ccc(-c2nc(CCl)cs2)cc1 returned S100A4 inh HTS inactive, PfHsp90 set2 inactive, MLL AF4-AF9 inh inactive, Ecoli rRNA inh inactive and DENV2 CPE rescue inactive.
Clc1nc(NCCc2ccccc2)c2cn[nH]c2n1 was read as Cneo AK release inactive, S100A4 inh HTS inactive, PfHsp90 set2 inactive, MLL AF4-AF9 inh inactive, Ecoli rRNA inh -30 and DENV2 CPE rescue inactive.
`COc1ccc(-c2csc(=NCCO)n2-c2ccccc2)cc1` gave Cneo AK release inactive, S100A4 inh HTS inactive, PfHsp90 set2 inactive, MLL AF4-AF9 inh 33.4, Ecoli rRNA inh inactive and DENV2 CPE rescue inactive.
For FC(F)(F)c1cccc(NC(=S)Nc2ccc(Cl)c(Cl)c2)c1 the results were Cneo AK release inactive, S100A4 inh HTS inactive, PfHsp90 set2 inactive, MLL AF4-AF9 inh inactive, Ecoli rRNA inh -49.2 and DENV2 CPE rescue inactive.
Screening CCC(=O)Nc1ccc2c(c1)C(=O)N(C)C[C@H](OC)[C@H](C)CN(Cc1cccnc1)[C@@H](C)CO2 returned Cneo AK release inactive, Ecoli rRNA inh inactive and DENV2 CPE rescue inactive.
`COC(=O)[C@@]12C[C@@H](CC(=O)NCc3ccc(OC)c(OC)c3)C(=O)N(Cc3ccco3)C1=CCC(C)(C)C2` gave S100A4 inh HTS inactive and DENV2 CPE rescue 22.
COc1cccc(/C=N/NC(=O)c2ccc(N3CCCC3=O)cc2)c1 was read as Cneo AK release inactive, S100A4 inh HTS inactive, PfHsp90 set2 inactive, MLL AF4-AF9 inh inactive, Ecoli rRNA inh -19.0 and DENV2 CPE rescue inactive.
